The source made the active and inactive calls. No cut-off for these calls is given here.
Experiments:
[1] = target: T1, Histone-arginine methyltransferase CARM1 (Homo sapiens, UniProt Q86X55); assay: Inhibition of CARM1-mediated methylation of PABP1 after 90 mins by scintillation counting in presence of S-adenosyl-l-[methyl-3H]methionine
T1 sequence (Q86X55 whole entry): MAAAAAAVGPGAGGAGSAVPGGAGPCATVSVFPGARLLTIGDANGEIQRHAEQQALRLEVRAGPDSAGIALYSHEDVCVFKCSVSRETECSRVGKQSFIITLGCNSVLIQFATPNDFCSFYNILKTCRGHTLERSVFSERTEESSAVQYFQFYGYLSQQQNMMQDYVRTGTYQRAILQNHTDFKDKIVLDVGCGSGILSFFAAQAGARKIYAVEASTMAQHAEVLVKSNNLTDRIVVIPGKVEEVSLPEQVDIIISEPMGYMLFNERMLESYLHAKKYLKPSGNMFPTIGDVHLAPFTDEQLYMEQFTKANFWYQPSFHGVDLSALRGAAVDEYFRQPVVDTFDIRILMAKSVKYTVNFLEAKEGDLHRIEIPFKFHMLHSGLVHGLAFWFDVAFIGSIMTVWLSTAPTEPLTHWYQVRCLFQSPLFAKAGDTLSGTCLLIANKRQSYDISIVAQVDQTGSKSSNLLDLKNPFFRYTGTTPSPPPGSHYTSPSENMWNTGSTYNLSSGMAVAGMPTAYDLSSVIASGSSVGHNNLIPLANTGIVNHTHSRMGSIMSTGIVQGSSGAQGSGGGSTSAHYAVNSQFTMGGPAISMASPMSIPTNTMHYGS

[2] = target: Protein arginine N-methyltransferase 1 (Homo sapiens, UniProt Q99873); assay: Inhibition of PRMT1-mediated methylation of NPL3 after 90 mins by scintillation counting in presence of S-adenosyl-l-[methyl-3H]methionine
[3] = target: T2, Histone-lysine N-methyltransferase SETD7 (Homo sapiens, UniProt Q8WTS6); assay: Inhibition of SET7-mediated methylation of histone H3 after 90 mins by scintillation counting in presence of S-adenosyl-l-[methyl-3H]methionine
T2 sequence (Q8WTS6 whole entry): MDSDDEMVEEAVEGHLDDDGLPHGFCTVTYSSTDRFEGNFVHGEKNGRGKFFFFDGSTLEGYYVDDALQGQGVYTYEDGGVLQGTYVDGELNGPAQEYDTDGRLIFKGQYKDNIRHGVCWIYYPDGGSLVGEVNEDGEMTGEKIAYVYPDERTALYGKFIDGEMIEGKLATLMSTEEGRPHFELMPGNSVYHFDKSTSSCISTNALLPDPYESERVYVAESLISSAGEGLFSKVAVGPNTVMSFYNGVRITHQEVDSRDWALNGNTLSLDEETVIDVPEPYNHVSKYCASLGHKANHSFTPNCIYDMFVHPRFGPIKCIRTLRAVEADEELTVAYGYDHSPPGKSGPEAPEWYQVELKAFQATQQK

[4] = target: T3, Histone-arginine methyltransferase CARM1 (Homo sapiens) (UniProt Q86X55); assay: Inhibition of CARM1-mediated methylation of CA150 at 100 uM after 90 mins by scintillation counting in presence of S-adenosyl-l-[methyl-3H]methionine
T3 sequence (whole entry): T1 sequence (Q86X55 whole entry)
How it was run: (§1)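 Compound at 100 μM with 0.1–0.2 μM recombinant enzyme and 0.5–1.5 μM substrate in PBS pH 7.4 containing [³H]AdoMet. Incubated 30 °C for 90 min, then SDS-PAGE, PVDF transfer and overnight film fluorography. Ponceau-stained substrate bands cut out and dpm counted by liquid scintillation.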

[5] = target: T3, Histone-arginine methyltransferase CARM1 (Homo sapiens); assay: Inhibition of CARM1-mediated methylation of SMB at 100 uM after 90 mins by scintillation counting in presence of S-adenosyl-l-[methyl-3H]methionine; how it was run: as §1
[6] = target: T3, Histone-arginine methyltransferase CARM1 (Homo sapiens); assay: Inhibition of CARM1-mediated methylation of histone H3 at 100 uM after 90 mins by scintillation counting in presence of S-adenosyl-l-[methyl-3H]methionine; how it was run: as §1
[7] = target: Protein arginine N-methyltransferase 3 (Homo sapiens) (UniProt O60678); assay: Inhibition of PRMT3-mediated methylation of NPL3 at 100 uM after 90 mins by scintillation counting in presence of S-adenosyl-l-[methyl-3H]methionine; how it was run: as §1
[8] = target: Protein arginine N-methyltransferase 3 (Homo sapiens) (UniProt O60678); assay: Inhibition of PRMT3-mediated methylation of ribosome protein rpS223 at 100 uM after 90 mins by scintillation counting in presence of S-adenosyl-l-[methyl-3H]methionine; how it was run: as §1
[9] = target: Protein arginine N-methyltransferase 5 (Homo sapiens) (UniProt O14744); assay: Inhibition of PRMT5-mediated methylation of histone H4 at 100 uM after 90 mins by scintillation counting in presence of S-adenosyl-l-[methyl-3H]methionine; how it was run: as §1
[10] = target: T4, Histone-lysine N-methyltransferase SETD7 (Homo sapiens) (UniProt Q8WTS6); assay: Inhibition of SET7-mediated methylation of histone H3 at 100 uM after 90 mins by scintillation counting in presence of S-adenosyl-l-[methyl-3H]methionine; how it was run: as §1
T4 sequence (whole entry): T2 sequence (Q8WTS6 whole entry)

[11] = target: T3, Histone-arginine methyltransferase CARM1 (Homo sapiens); assay: Inhibition of CARM1-mediated prostate specific antigen promoter activity in human LNCAP cells after 48 hrs by luciferase reporter gene assay; type: cell-based
How it was run: (§2)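 LNCaP grown in phenol-red-free RPMI1640 with 10% charcoal-stripped FCS, lipofected with 300 ng PSA(ARE)-LUC and 2 ng CMV-Renilla internal control. After 12 h, 20 nM DHT added to induce PSA-firefly, together with increasing compound concentrations. Cells harvested 42–44 h later; 5/6 used for dual luciferase read-out (firefly relative to Renilla). Mean ± SD from triplicate assays.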

[12] = target: T3, Histone-arginine methyltransferase CARM1 (Homo sapiens); assay: Inhibition of CARM1-mediated prostate specific antigen promoter activity in human LNCAP cells at 30 uM after 48 hrs by luciferase reporter gene assay; type: cell-based; how it was run: as §2
[13] = tested on: LNCaP; assay: Cytotoxicity against human LNCAP cells assessed as ATP level at 30 uM after 44 hrs by CellTiter-Glo luminescent assay; type: cell-based
How it was run: (§3)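 LNCaP in phenol-red-free RPMI1640 with 10% charcoal-stripped FCS, seeded ~20 h before transfection with PSA(ARE)-LUC plus CMV-Renilla. 12 h after transfection, treated with 20 nM DHT and compound. Harvested after 42–44 h; 1/6 of the cells assayed for ATP by CellTiter-Glo luminescence.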

[14] = target: T3, Histone-arginine methyltransferase CARM1 (Homo sapiens); assay: Inhibition of CARM1 expressed in tetracycline-induced human HEK293 cells coexpressing flag-tagged PABP1 assessed as inhibition of PABP1 methylation at 1 to 5 uM by SDS-PAGE analysis; type: cell-based
How it was run: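 HEK293 line carrying tetracycline-controlled TetR with inducible Flag-tagged PABP1. Tetracycline added in the presence of compound to induce Flag-PABP1, which is resolved from endogenous PABP1 by its slower SDS-PAGE migration. Methylation detected with a methyl-specific PABP1 antibody.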

[15] = tested on: LNCaP; assay: Cytotoxicity against human LNCAP cells assessed as ATP level at 8 to 10 uM after 44 hrs by CellTiter-Glo luminescent assay; type: cell-based; how it was run: as §3

Protein arginine N-methyltransferase 3 (Homo sapiens), sequence (O60678 2-531 limits assumed): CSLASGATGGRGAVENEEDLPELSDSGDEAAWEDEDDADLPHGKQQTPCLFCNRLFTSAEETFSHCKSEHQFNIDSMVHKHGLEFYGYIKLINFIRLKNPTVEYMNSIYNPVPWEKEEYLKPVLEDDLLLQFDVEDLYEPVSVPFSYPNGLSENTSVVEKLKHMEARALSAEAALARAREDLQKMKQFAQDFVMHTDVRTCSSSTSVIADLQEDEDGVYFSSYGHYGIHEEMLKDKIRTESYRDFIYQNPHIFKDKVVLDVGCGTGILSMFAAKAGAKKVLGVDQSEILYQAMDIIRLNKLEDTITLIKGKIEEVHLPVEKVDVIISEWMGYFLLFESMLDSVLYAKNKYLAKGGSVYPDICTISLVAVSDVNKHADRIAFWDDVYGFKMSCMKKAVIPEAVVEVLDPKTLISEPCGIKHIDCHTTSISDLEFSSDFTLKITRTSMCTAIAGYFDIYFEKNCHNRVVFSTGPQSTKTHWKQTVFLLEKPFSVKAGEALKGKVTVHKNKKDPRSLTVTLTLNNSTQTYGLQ
Protein arginine N-methyltransferase 1, sequence (Q99873 whole entry): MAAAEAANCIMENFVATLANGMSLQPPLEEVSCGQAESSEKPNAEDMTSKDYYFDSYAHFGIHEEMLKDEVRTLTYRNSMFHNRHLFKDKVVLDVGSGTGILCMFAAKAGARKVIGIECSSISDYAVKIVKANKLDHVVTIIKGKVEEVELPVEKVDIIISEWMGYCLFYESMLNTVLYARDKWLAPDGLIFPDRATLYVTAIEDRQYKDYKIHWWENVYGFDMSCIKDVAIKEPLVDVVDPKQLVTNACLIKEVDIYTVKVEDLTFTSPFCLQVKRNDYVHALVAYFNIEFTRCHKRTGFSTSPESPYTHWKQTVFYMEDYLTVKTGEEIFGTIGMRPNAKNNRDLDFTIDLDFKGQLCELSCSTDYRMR
Protein arginine N-methyltransferase 5 (Homo sapiens), sequence (O14744 whole entry): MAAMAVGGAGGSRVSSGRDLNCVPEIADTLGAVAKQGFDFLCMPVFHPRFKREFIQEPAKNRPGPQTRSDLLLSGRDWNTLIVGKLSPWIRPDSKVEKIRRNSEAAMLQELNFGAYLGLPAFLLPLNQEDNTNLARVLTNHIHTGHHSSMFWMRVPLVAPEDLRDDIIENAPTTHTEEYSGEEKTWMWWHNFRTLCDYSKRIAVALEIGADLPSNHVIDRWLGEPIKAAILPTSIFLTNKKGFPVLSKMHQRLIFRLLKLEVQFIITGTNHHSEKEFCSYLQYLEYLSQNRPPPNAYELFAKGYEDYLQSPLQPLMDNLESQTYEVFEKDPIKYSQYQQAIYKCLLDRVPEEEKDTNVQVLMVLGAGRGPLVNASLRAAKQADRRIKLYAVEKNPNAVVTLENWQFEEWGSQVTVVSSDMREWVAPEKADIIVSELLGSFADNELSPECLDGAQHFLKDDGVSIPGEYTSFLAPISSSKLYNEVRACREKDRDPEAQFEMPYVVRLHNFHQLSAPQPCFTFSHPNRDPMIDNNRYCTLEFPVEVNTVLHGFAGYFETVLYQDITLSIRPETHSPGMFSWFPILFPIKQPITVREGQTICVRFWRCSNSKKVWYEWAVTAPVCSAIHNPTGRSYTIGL

| SMILES | IC50 [1] [µM] | IC50 [2] [µM] | IC50 [3] [µM] | inhibition [4] | inhibition [5] | inhibition [6] | inhibition [7] | inhibition [8] | inhibition [9] | inhibition [10] | inhibition [11] | inhibition [12] | Activity [13] | inhibition [14] | Activity [15] |
| --- | --- | --- | --- | --- | --- | --- | --- | --- | --- | --- | --- | --- | --- | --- | --- |
| O=C1/C(=C/c2ccc(O)c(Br)c2)CN(Cc2cccc(Cl)c2)C/C1=C\c1ccc(O)c(Br)c1 | 8.1 | > 667 | 174 | Active | Active | Active | Active | Active | Active | inactive | Dose-dependent effect | – | – | – | – |
| O=C1/C(=C/c2ccc(O)c(Br)c2)CN(CC(=O)c2ccccc2)C/C1=C\c1ccc(O)c(Br)c1 | 14.4 | > 667 | 149 | Active | Active | Active | – | – | Active | inactive | – | Active | Non-toxic | – | – |
| O=C1/C(=C/c2ccc(O)c(Br)c2)CN(Cc2ccccc2)C/C1=C\c1ccc(O)c(Br)c1 | 8.6 | > 667 | > 667 | Active | Active | Active | Active | Active | – | inactive | Dose-dependent effect | – | – | Active | Non-toxic |

Reference: ChEMBL document CHEMBL1799916, “Novel 3,5-bis(bromohydroxybenzylidene)piperidin-4-ones as coactivator-associated arginine methyltransferase 1 inhibitors: enzyme selectivity and cellular activity” (J Med Chem, 2011)
